# Active and inactive are the calls of the source. The calls are words filed in the database; no cut-off is given here.
# How the values were obtained:
# [1] = system: 4T1; assay: Induction of cell cycle arrest in mouse 4T1 cells assessed as accumulation at G2/M phase at 0.4 mM incubated for 24 hrs by PI staining based flow cytometric analysis (reference value: 19.82%); format: functional
# [2] = system: 4T1; assay: Induction of cell death in mouse 4T1 cells incubated for 24 hrs by PI staining based inverted microscopic method; format: functional
# Outline: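 Live–dead staining of 4T1 cells after 24 h exposure to 0.4 mM, read by PI staining. A 0.8 mM level was also examined.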
# [3] = Toxicity in BALB/c mouse xenografted with mouse 4T1 cells assessed as change in blood urea nitrogen level at 10 mg/kg administered intratumorally and measured after 24 days; format: organism-based; details: in vivo, other, 576 h
# [4] = system: 4T1; assay: Induction of apoptosis in mouse 4T1 cells assessed as late apoptotic cells at 0.4 mM incubated for 24 hrs by Annexin V-FITC/PI based FACS analysis (reference value: 6.62%); format: functional
# [5] = system: 4T1; assay: Inhibition of metastasis in mouse 4T1 cells assessed as cell shrinkage at 0.2 mM incubated for 24 hrs by Hoechst 33342 staining based confocal laser scanning microscopic method; format: functional
# Outline: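 After 24 h treatment, 4T1 cells were stained with Alexa Fluor 488 phalloidin for F-actin and Hoechst 33342 for nuclei, then imaged by fluorescence microscopy to assess cytoskeleton and cell morphology.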
# [6] = Toxicity in BALB/c mouse xenografted with mouse 4T1 cells assessed as change in serum creatinine level at 10 mg/kg administered intratumorally and measured after 24 days; format: organism-based; details: in vivo, other, 576 h
# [7] = system: 4T1; assay: Induction of cell cycle arrest in mouse 4T1 cells assessed as accumulation at G0/G1 phase at 0.4 mM incubated for 24 hrs by PI staining based flow cytometric analysis (reference value: 37.78%); format: functional
# [8] = system: 4T1; assay: Inhibition of metastasis in mouse 4T1 cells assessed as disruption in F-actin arrangement at 0.2 mM incubated for 24 hrs by Hoechst 33342 staining based confocal laser scanning microscopic method; format: functional, cell-based
# Outline: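 After 24 h at 0.2 mM, 4T1 cells were stained for F-actin with Alexa Fluor 488 phalloidin and for nuclei with Hoechst 33342, then imaged by fluorescence for cytoskeletal arrangement and cell morphology.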
# [9] = system: 4T1; assay: Induction of apoptosis in mouse 4T1 cells assessed as viable cells at 0.4 mM incubated for 24 hrs by Annexin V-FITC/PI based FACS analysis (reference value: 92.2%); format: functional; details: 4T1, 24 h, read-out: Activity
# [10] = system: 4T1; assay: Inhibition of cell migration in mouse 4T1 cells assessed as wound closure rate at 0.2 mM measured up to 36 hrs by inverted optical microscopic method based wound healing assay (reference value: 82%); format: functional; set-up: scale not given: the % may be the effect or the level left
smiles,measurement,setting,value
COC(=O)[C@H](CCCCNC(=O)[C@H](CCCCNC(=O)[C@H](CCCCNC(=O)[C@H](CC(C)C)NC(=O)[C@H](CO)NC(=O)[C@@H](N)Cc1ccc(O)cc1)NC(=O)[C@H](CC(C)C)NC(=O)[C@H](CO)NC(=O)[C@@H](N)Cc1ccc(O)cc1)NC(=O)[C@H](CCCCNC(=O)[C@H](CC(C)C)NC(=O)[C@H](CO)NC(=O)[C@@H](N)Cc1ccc(O)cc1)NC(=O)[C@H](CC(C)C)NC(=O)[C@H](CO)NC(=O)[C@@H](N)Cc1ccc(O)cc1)NC(=O)[C@H](CCCCNC(=O)[C@H](CCCCNC(=O)[C@H](CC(C)C)NC(=O)[C@H](CO)NC(=O)[C@@H](N)Cc1ccc(O)cc1)NC(=O)[C@H](CC(C)C)NC(=O)[C@H](CO)NC(=O)[C@@H](N)Cc1ccc(O)cc1)NC(=O)[C@H](CCCCNC(=O)[C@H](CC(C)C)NC(=O)[C@H](CO)NC(=O)[C@@H](N)Cc1ccc(O)cc1)NC(=O)[C@H](CC(C)C)NC(=O)[C@H](CO)NC(=O)[C@@H](N)Cc1ccc(O)cc1,Activity,[1],7.08%
same,Activity,[2],Dose-dependent effect
same,Activity,[3],Non-Toxic
same,Activity,[4],56.2%
same,inhibition,[5],Active
same,Activity,[6],Non-Toxic
same,Activity,[7],44.44%
same,F-actin disruption (qualitative),[8],Active
same,viability at 400 µM,[9],37.5%
same,Activity,[10],30%
